Tests used:
[1] = test system: MS2 coat protein; test: apparent Kd, MS2 coat protein; higher = weaker binding; RNA-MaP array; theophylline 2 mM where present
Outline: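 SNAP-549-labelled MS2 coat protein, doubled from 0.7 or 1.5 nM to 3 µM, was titrated over designs transcribed by stalled E. coli RNA polymerase on Illumina sequencing-chip clusters. Titrations were run without and then with constant ligand in 100 mM Tris-HCl pH 7.5, 80 mM KCl, 4 mM MgCl2, BSA, DTT, yeast tRNA and Tween-20. The apparent Kd is the median of filtered per-cluster fits to green signal normalised to red-channel RNA signal and control-cluster median Fmax.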

[2] = test system: MS2 coat protein; test: apparent Kd, MS2 coat protein; higher = weaker binding; RNA-MaP array; conditions: designed as: ON switch for flavin mononucleotide
Outline: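 Apparent Kd was taken as the median of binding curves fitted cluster by cluster. The designed RNAs were made by transcription of sequenced DNA templates on an Illumina sequencing chip and exposed to fluorescently labeled MS2 coat protein (1.5 nM to 3 μM) at room temperature, with or without input ligand, for 0.8–1.5 h at the lowest and 10–20 min at the highest concentrations. Any design measured on fewer than 10 clusters was left out.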

[3] = designed as: ON switch for theophylline, no ligand
[4] = designed as: OFF switch for theophylline, no ligand
[5] = ligand present: theophylline, designed as: OFF switch for theophylline
[6] = ligand present: theophylline, designed as: ON switch for theophylline
[7] = ligand present: flavin mononucleotide

Sequence	apparent Kd [1, 3] [nM]	apparent Kd [1, 4] [nM]	apparent Kd [1, 5] [nM]	apparent Kd [1, 6] [nM]	also measured
ACAUGAGGAUCACCCAUGUCUGCCACUGAUACCAGCGGAAGAAAACGCCCUUGGCAGCAGAACAUGAGGAUCACCCAUGUAGGCU	274				
AUAGUCUAGAGUGAUACCAGACAACAUGAGGAUCACCCAUGUAGCAUAUGGUUAUCAUGAGUCCCUUGGCAGCACGCAUGUAUAG		12.3	55.8		
ACUAGUUGUGCAGAUACCAGACAUGAGGAUCACCCAUGUUUGGGUUGUUCGCAACUUCCUGUCCCUUGGCAGCUGUACAUCUAGA		24.9	138		
GGAUAGAUAGGAGAUACCAGAUACAUAAACAUGAGGAUCACCCAUGUGUCUGCACUAAGUAUCCCUUGGCAGCUCGGAGAUCUGA	17.6			15	
ACGAACUGUAGUGAUACCAGACACACAUGAGGAUCACCCAUGUUGUUAGCAUGGUGAAUAGUCCCUUGGCAGCACAGUUAGUUCG		98.6	217		
ACAUGAGGAUCACCCAUGUUCCUCGCCGAUACCAGUGAAGAAGAACGCCCUUGGCAGCGGAAAGAAUAUUUUGGAGAUGAGGUAU		164	189		
UCCUCCUCCGGAAGGAGGAGGAGUUGCGAUACCAGCCCGGAAACGGGCCCUUGGCAGCGCACAUGAGGAUCACCCAUGUCAUGUU		18.4	24.1		
AUGUCGUUGAAUAUAGCGGCUUGGUGUGAUACCAGAAUGAUCAAAUUCCCUUGGCAGCAUUACAUGAGGAUCACCCAUGUUUAGG	23.7			22.9	
UCUUACUUGGUAGAUACCAGCGUGUUAUCUUUCUUUUGACAUGAGGAUCACCCAUGUAUAUGCCCUUGGCAGCUGCAUAGUGUGU	34.9			35.1	
UCACAUGAGGAUCACCCAUGUACAGGCGAUACCAGCCGUACAUUGGGCCCUUGGCAGCGCAUCGAGACCUUUAUAAGCACCUCGG	49.9			298	
UCGUGUGUUUCGGAUACCAGUGUGGUCGAUACAUGAGGAUCACCCAUGUGAGAGGAGGUACACCCUUGGCAGCUGGCUGUUGCGG	72			86.4	
CUGCCAUGCAGAGAUACCAGUGCGCUCAGCACAUGAGGAUCACCCAUGUUGGCUGCCGAUCACCCUUGGCAGCUCUGCAUGGCAG	10.8			7.62	
ACAUAGAGAUUAAUCGUGGGCAUACUCGAUACCAGUAUUUUAACCUACCCUUGGCAGCGACAUGAGGAUCACCCAUGUGAGAUGA		22.2	39.5		
CUUGGUAGAUCCUAGCUGCCAAGAGGUGAUACCAGCAUCGAAAGAUGCCCUUGGCAGCACCAACAUGAGGAUCACCCAUGUAAUA	70.7			339	
UUUUUCGCGGGUGAUACCAGCAAAGCUGUACUGGUCUGGUACAUGAGGAUCACCCAUGUUUGCCCUUGGCAGCGCUCGGGAGAAG		29.5	71.9		
GAUGAUAUUGCAGAUACCAGACACAUGAGGAUCACCCAUGUCGUUGGGUAGCUGGGUCGUGUCCCUUGGCAGCUGCGAUAUCAUC		23.3	138		
AACUGGAAAAGUGAUACCAGAGACAUGAGGAUCACCCAUGUACAUGAGGAUCACCCAUGUCUCCCUUGGCAGCACAAAAGGGAGA		30.6	64.8		
CGUGAUCCCUGUGAUACCAGAAGUACAUGAGGAUCACCCAUGUCAAACACAAAACCAAGCUUCCCUUGGCAGCAUAGUCGUUAAG	238			1310	
ACAUGAGGAUCACCCAUGUGCCGUCUUGAUACCAGACGCGAAGUAGUCCCUUGGCAGCAACUACGUGACGGUCGCGCAUGUGUAG		16.6	28.6		
ACAUCCAGGUUAAUCGUGGACAUGGUCGAUACCAGUAUUUUAAUCUACCCUUGGCAGCGACAUGAGGAUCACCCAUGUGCGAUGA		14.3	31.4		

Sequence	apparent Kd [1, 3] [nM]	apparent Kd [1, 4] [nM]	apparent Kd [1, 5] [nM]	apparent Kd [1, 6] [nM]	also measured
AUUUAUAGUUGUGAUACCAGACUUACAUGAGGAUCACCCAUGUUACUUAAAUGUUUUGAUGUCCCUUGGCAGCACUGUUUUUUUA		16.6			
AAACGUUGCUCAGAUACCAGACAUGAGGAUCACCCAUGUACCGAGGUACCCGAAAGGAAUGUCCCUUGGCAGCUGAGCAACGAAA		11	123		
ACCAGCACACAUGAUACCAGCGACAUGAGGAUCACCCAUGUACGGCGUGUAUCGAAAGGUUGCCCUUGGCAGCAUGAUAGUGCUA		12.8	129		
UGACAUUGCUGCGAUACCAGACAUGAGGAUCACCCAUGUACCAAGGUACCCGAAAGGAAUGUCCCUUGGCAGCGCAGCAAUGUCU		9.4	21.2		
ACGAUAGGACAUGAGGAUCACCCAUGUGAUACCAGCCUGGAAACAGGCCCUUGGCAGCACAAAUACUCCAGAAACCUAUCGAAUA		281	226		
AGACAUGAGGAUCACCCAUGUAGUAUGGAUACCAGAUCCAGAUUUAUCCCUUGGCAGCUGUGGUACAGCGAUGGAUUGCUCCUAG		38	39.8		
ACGACGCAUAGUGAUACCAGUAGAACAUGAGGAUCACCCAUGUCUGUGACGCACAAAUUCUGCCCUUGGCAGCACUAUGCGUCAG	11.4			33.3	
ACACAUGAGGAUCACCCAUGUCCAAUAGAUACCAGUGAUACGGUGCACCCUUGGCAGCUGUUACUGAGUGAUGGUUCCCUCGGAA	67.6			97.1	
AGACAUGAGGAUCACCCAUGUAGCAUGGAUACCAGAUGUAGAUUUGUCCCUUGGCAGCUGUGGUAAAGUGAUGCAUUGCUCCUAG		45.2	45.2		
GGGUAUGAUCCGGAUACCAGCGAACAUGAGGAUCACCCAUGUGACCUAAGAUAGGCUCUACGCCCUUGGCAGCCGCGAUCGCGUU	24.8			16.1	
AGACAUGAGGAUCACCCAUGUAGCACGGAUACCAGAUCCAGAUUUAUCCCUUGGCAGCUGUGGUACAGCGUUGCAACGCUCCUAG		18.8	29.4		
UUAGAUAUGACGGAUACCAGCGUGUUGUAGAACAUGAGGAUCACCCAUGUAGUGAUCAUGCGCCCUUGGCAGCUGGUAUGUUUGG	262			829	
UGCGAUUGCUCAGAUACCAGACAUGAGGAUCACCCAUGUACCAAGGUAAAGAAAUAACGUGUCCCUUGGCAGCUGAGCAAUCGCU		10.2	98.4		
AGAAUACAUGUUUUAAUACGGUUUACUGAUACCAGUGUAUCUAUUCACCCUUGGCAGCAGAGACAUGAGGAUCACCCAUGUAUUA		38.8	55.2		
CCACACAUGAGGAUCACCCAUGUAAUUGAUACCAGAUUUAAAUGAGUCCCUUGGCAGCAGUGAGCUAGAGUUGUCGUAUAUAUGG	17			18.9	
GCAAUACAUGAGGAUCACCCAUGUGCAGAUACCAGAGGUGCGUGCCUCCCUUGGCAGCUGCGACGCUCUGGAAGCUUGUGUGUCU		19.4	25.2		
GCACCAGGUACGGAUACCAGAGCAAGCCAAAUGAGUGAACAUGAGGAUCACCCAUGUUUGCUCCCUUGGCAGCCGUACCUGGUGC		9.34	45.2		
UCUUGGUCCGCAAGGACCGUGAGUUGCGAUACCAGCACGGUAACGUGCCCUUGGCAGCGCACAUGAGGAUCACCCAUGUGGUGUU		281	318		
CCGUACCCGGAGAAGGAAGUCGUUGGAUGGCCAACAUGAGGAUCACCCAUGUGAUUUCAACUUACUUAGGAUAUCCAAAAUGAG					apparent Kd ([2]; no ligand): 58.4 nM; apparent Kd [2, 7]: 24.1 nM
UUGAGAGGACAGAAGGUUGGGCUCUUGAUCUACGCGCGCGACAUGAGGAUCACCCAUGUGCUUCCAAAGGAUAUGUCACUCGCA					apparent Kd ([2]; no ligand): 138 nM; apparent Kd [2, 7]: 44.8 nM

From the EternaBench riboswitch data
